Data set [1] has as its system Rattus norvegicus. Nature of the data set: Gastrointestinal toxicity in Wistar albino rat assessed as ulcer index at 45 mg/kg, po after 12 hrs. It is filed as organism-based. The arrangement: dose 45 mg/kg, route oral. The note with it: in vivo. An outline of the steps:
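Rats received two equal oral doses (45 mg/kg/dose) at 0 and 12 h; controls received 0.5% CMC only. After 17 h on normal diet, rats were killed. Stomachs were opened along the greater curvature and scored under a 4× lens: 0.5 redness, 1 spot ulcers, 1.5 haemorrhagic streaks, 2 for 3–5 ulcers, 3 for more than 5. Severity index = group mean score minus control mean.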

The test system of data set [2] is Rattus norvegicus. Briefly: Antiinflammatory activity in Wistar albino rat assessed as inhibition of carageenaan-induced paw edema at 45 mg/kg, po administered 1 hr prior to carageenaan-challenge measured at 3 hrs relative to control. It counts as functional. Summed up:
(§1)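 Compounds were given orally; 1 h later, 0.1 ml of 1% carrageenan in saline was injected subplantar into the hind paw. Paw volume was read by digital plethysmometer before and at 3 and 4 h after carrageenan. Inhibition % = (Vc − Vt)/Vc × 100, where V is the mean paw-volume increase versus untreated control. Six rats per group; mean ± SEM.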

Data set [3] relates to Rattus norvegicus. Briefly: Antiinflammatory activity in Wistar albino rat assessed as inhibition of carageenaan-induced paw edema at 45 mg/kg, po administered 1 hr prior to carageenaan-challenge measured at 4 hrs relative to control. It counts as functional. An outline of the steps: as §1
In data set [4] the test system is Rattus norvegicus. Briefly: Induction of lipid peroxidation in Wistar albino rat assessed as Malondialdehyde level per 100 mg of tissue at 45 mg/kg, po after 12 hrs (reference value: 3.29 +/- 0.19 nmol/100 mg tissue). It counts as organism-based. The arrangement: dose 45 mg/kg, route oral. To be noted: in vivo.
Data set [5] has as its system Pseudomonas aeruginosa. Nature of the data set: Antibacterial activity against Pseudomonas aeruginosa NCTC 10662 at 100 ug/ml after 18 to 24 hrs by cup plate method. It is filed as functional. To be noted: read-out: DIZ. An outline of the steps:
(§2)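 Cup-plate diffusion on nutrient agar seeded with bacterial suspension in 0.01% Tween 80 saline. Plates were pre-dried at 37 °C for 1 h. Agar-punched wells received compound dissolved in DMSO, with DMSO alone as control. After 37 °C for 18–24 h, the zone of growth inhibition around each well was measured in mm; the value is the mean diameter.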

Data set [6] relates to Pseudomonas aeruginosa. Briefly: Antibacterial activity against Pseudomonas aeruginosa NCTC 10662 after 18 to 24 hrs by cup plate method. It counts as functional. An outline of the steps: (§3)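 MIC by cup-plate assay on nutrient agar. Bacterial suspension was prepared in saline with 0.01% Tween 80 and seeded on the agar. Plates were dried at 37 °C for 1 h, then wells were punched and filled with compound in DMSO. After 18–24 h at 37 °C, the MIC was taken as the lowest concentration with no visible growth, using two-fold dilutions.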

Data set [7] deals with Staphylococcus aureus. Nature of the data set: Antibacterial activity against Staphylococcus aureus […] after 18 to 24 hrs by cup plate method. It is filed as functional. An outline of the steps:
as §3

Data set [8] has as its system Staphylococcus aureus. Nature of the data set: Antibacterial activity against Staphylococcus aureus […] at 100 ug/ml after 18 to 24 hrs by cup plate method. To be noted: read-out: DIZ. It is filed as functional. An outline of the steps: as §2
Data set [9] deals with Escherichia coli. Briefly: Antibacterial activity against Escherichia coli NCTC 10418 at 100 ug/ml after 18 to 24 hrs by cup plate method. It is filed as functional. To be noted: read-out: DIZ. Summed up: as §2
Data set [10] deals with Escherichia coli. Nature of the data set: Antibacterial activity against Escherichia coli NCTC 10418 after 18 to 24 hrs by cup plate method. It counts as functional. An outline of the steps:
as §3

The target in data set [11] is T1, Prostaglandin G/H synthase 2 (Homo sapiens) (UniProt P35354).
T1 sequence (whole entry): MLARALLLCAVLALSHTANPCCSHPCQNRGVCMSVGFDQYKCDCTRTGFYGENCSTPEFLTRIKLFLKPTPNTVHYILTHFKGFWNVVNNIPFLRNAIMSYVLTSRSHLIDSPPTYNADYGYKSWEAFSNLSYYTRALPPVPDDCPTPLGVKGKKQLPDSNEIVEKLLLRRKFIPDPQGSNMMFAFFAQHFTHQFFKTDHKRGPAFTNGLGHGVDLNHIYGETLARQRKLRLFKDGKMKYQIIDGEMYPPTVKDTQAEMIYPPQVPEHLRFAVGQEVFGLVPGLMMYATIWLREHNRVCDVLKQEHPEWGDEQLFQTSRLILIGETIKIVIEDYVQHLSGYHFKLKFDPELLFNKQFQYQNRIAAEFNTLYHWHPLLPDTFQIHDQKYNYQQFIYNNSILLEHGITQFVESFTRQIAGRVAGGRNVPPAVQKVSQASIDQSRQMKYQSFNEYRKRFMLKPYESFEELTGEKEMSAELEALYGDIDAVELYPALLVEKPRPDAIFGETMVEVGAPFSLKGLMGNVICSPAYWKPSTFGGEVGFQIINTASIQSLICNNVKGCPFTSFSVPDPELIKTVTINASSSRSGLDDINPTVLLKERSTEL
Briefly: Inhibition of human recombinant COX2 using arachidonic acid as substrate and N,N,N,N-tetramethyl-p-phenylnediamine at 10 uM measured for 25 secs by spectrophotometric analysis.

The structures appear in SMILES notation. ≈ marks a conversion by molar mass, not a printed value.

As usually defined, the inhibition in vivo is the relative decrease from the control value, in per cent. A word on the MIC: it is the lowest concentration found to suppress growth. As a reminder, the inhibition is the share of the control response that was lost under treatment.

As for `COc1ccc2cc([C@H](C)C(=O)O)ccc2c1` [NAPROXEN], the UI in data set [1] worked out at 1.75. Besides, the inhibition in vivo at 45 mg/kg in data set [2] was determined as 78.8%; in data set [3], 81.2%. In [4], the Activity was 7.83 nmol.

Take `O=C(O)c1cn(C2CC2)c2cc(N3CCNCC3)c(F)cc2c1=O` [CIPROFLOXACIN]: the zone of inhibition at 100 µg/mL in data set [5] was 22.6 mm; in data set [8], 23.6 mm; in [9], 25.3 mm. Also, the minimum inhibitory concentration (MIC) in data set [6], in data set [7] and in [10] was 3.12 µg/mL (≈ 9.42 µM) throughout.

On to `Cc1nn(C(=O)c2ccc([N+](=O)[O-])cc2)c2c1nnc1cc(Cl)c(F)cc12`, for which the figures for the zone of inhibition at 100 µg/mL in data set [5], in data set [8] and in [9] were 14.2 mm, 13.3 mm and 16.4 mm, respectively. The results for the minimum inhibitory concentration (MIC) in [6], in [7] and in data set [10] were 12.5 µg/mL (≈ 32.4 µM), 25 µg/mL (≈ 64.8 µM) and 12.5 µg/mL (≈ 32.4 µM), respectively. In addition, the inhibition in vivo at 45 mg/kg in [2] amounted to 24%; in data set [3], 25.5%.

On to `Cc1nn(C(=O)Cc2cccc3ccccc23)c2c1nnc1cc(Cl)c(F)cc12`, for which the zone of inhibition at 100 µg/mL in [5] was found to be 5.11 mm; in data set [9], 6.26 mm. For the same compound, the inhibition in vivo at 45 mg/kg in [2] worked out at 20.5%; in [3], 22.1%.

As to `Cc1nn(C(=O)Cc2ccccc2)c2c1nnc1cc(Cl)c(F)cc12`, the results for the zone of inhibition at 100 µg/mL in [5], in [8] and in [9] were 12.2 mm, 13.5 mm and 13.3 mm, respectively. Also, the UI in [1] is on record as 0.75. The MIC in data set [6], in [7] and in data set [10] was 25 µg/mL (≈ 70.5 µM) throughout. Besides, the values for the inhibition in vivo at 45 mg/kg in data set [2] and in data set [3] were 65.4% and 67.9%, respectively. Also, the inhibition in data set [11] is 5.82%. Besides, the Activity in [4] is on record as 5.84 nmol.

On to `Cc1nn(C(=O)c2ccc(Cl)cc2Cl)c2c1nnc1cc(Cl)c(F)cc12`, for which the zone of inhibition at 100 µg/mL was 14.1 mm in [5], 12.1 mm in data set [8] and 15.3 mm in data set [9]. Moreover, the MIC in data set [6] was 12.5 µg/mL (≈ 30.5 µM); in data set [7], 25 µg/mL (≈ 61 µM); in data set [10], 12.5 µg/mL (≈ 30.5 µM). The inhibition in vivo at 45 mg/kg in [2] came to 39.3%; in [3] it was 41.2%.

Consider `Cc1nn(C(=O)c2ccc(N)cc2)c2c1nnc1cc(Cl)c(F)cc12`, for which the UI in data set [1] stood at 0.99. Besides, in data set [9], the zone of inhibition at 100 µg/mL came out at 6.05 mm. The inhibition in vivo at 45 mg/kg in data set [2] amounted to 59.2%; in [3] it was 61.5%. The Activity in data set [4] is 6.81 nmol.

In the case of `Cc1nn(C(=O)c2ccccc2)c2c1nnc1cc(Cl)c(F)cc12`, the zone of inhibition at 100 µg/mL in data set [5] was 11.1 mm; in data set [8] it was 10.1 mm; in [9] it was 12.2 mm. Besides, the UI in data set [1] is listed as 0.82. Moreover, the figures for the minimal inhibitory concentration (MIC) in data set [6], in [7] and in data set [10] were 50 µg/mL (≈ 147 µM), 50 µg/mL (≈ 147 µM) and 25 µg/mL (≈ 73.4 µM), respectively. Moreover, the inhibition in vivo at 45 mg/kg in [2] was found to be 61.3%; in data set [3] it was 64.4%. Also, the Activity in data set [4] was determined as 5.92 nmol.
